Active and inactive are the calls of the source. The rule behind the calls is not given here.
Key:
PLC-PRF-5 [1] = assay: Antiproliferative activity against human PLC/PRF/5 cells incubated for 72 hrs by CCK8 cells; assay type: functional, cell-based; conditions: PLC-PRF-5, 72 h
PLC-PRF-5 [2] = assay: Induction of cell cycle arrest in human PLC/PRF/5 cells assessed as accumulation at G1 phase at 1 uM incubated for 24 hrs by PI staining based flow cytometric analysis (reference value: 34.78%); assay type: functional
PLC-PRF-5 [3] = assay: Induction of cell cycle arrest in human PLC/PRF/5 cells assessed as accumulation at S phase at 1 uM incubated for 24 hrs by PI staining based flow cytometric analysis (reference value: 42.03%); assay type: functional
PLC-PRF-5 [4] = assay: Induction of cell cycle arrest in human PLC/PRF/5 cells assessed as accumulation at G2 phase at 1 uM incubated for 24 hrs by PI staining based flow cytometric analysis (reference value: 18.05%); assay type: functional
HepG2 [5] = assay: Induction of cell cycle arrest in human HepG2 cells assessed as accumulation at S phase at 0.25 uM incubated for 24 hrs by PI staining based flow cytometric analysis (reference value: 35.46%); assay type: functional
HepG2 [6] = assay: Induction of cell cycle arrest in human HepG2 cells assessed as accumulation at G1 phase at 0.5 uM incubated for 24 hrs by PI staining based flow cytometric analysis (reference value: 37.06%); assay type: functional
HepG2 [7] = assay: Induction of cell cycle arrest in human HepG2 cells assessed as accumulation at S phase at 0.5 uM incubated for 24 hrs by PI staining based flow cytometric analysis (reference value: 35.46%); assay type: functional
PLC-PRF-5 [8] = assay: Induction of apoptosis in human PLC/PRF/5 cells assessed as late apoptotic cells at 0.25 uM incubated for 24 hrs by annexin V staining based cell counting method (reference value: 4.81%); assay type: functional
PLC-PRF-5 [9] = assay: Induction of apoptosis in human PLC/PRF/5 cells assessed as necrotic cells at 0.25 uM incubated for 24 hrs by annexin V staining based cell counting method (reference value: 0.59%); assay type: functional
PLC-PRF-5 [10] = assay: Induction of apoptosis in human PLC/PRF/5 cells assessed as live cells at 0.5 uM incubated for 24 hrs by annexin V staining based cell counting method (reference value: 88.95%); assay type: functional
PLC-PRF-5 [11] = assay: Induction of apoptosis in human PLC/PRF/5 cells assessed as early apoptotic cells at 0.5 uM incubated for 24 hrs by annexin V staining based cell counting method (reference value: 5.65%); assay type: functional
PLC-PRF-5 [12] = assay: Induction of apoptosis in human PLC/PRF/5 cells assessed as necrotic cells at 0.5 uM incubated for 24 hrs by annexin V staining based cell counting method (reference value: 0.59%); assay type: functional
PLC-PRF-5 [13] = assay: Induction of apoptosis in human PLC/PRF/5 cells assessed as early apoptotic cells at 1 uM incubated for 24 hrs by annexin V staining based cell counting method (reference value: 5.65%); assay type: functional
HepG2 [14] = assay: Induction of apoptosis in human HepG2 cells assessed as live cells at 0.25 uM incubated for 24 hrs by annexin V staining based cell counting method (reference value: 87.35%); assay type: functional
HepG2 [15] = assay: Induction of apoptosis in human HepG2 cells assessed as early apoptotic cells at 0.25 uM incubated for 24 hrs by annexin V staining based cell counting method (reference value: 3.60%); assay type: functional
HepG2 [16] = assay: Induction of apoptosis in human HepG2 cells assessed as live cells at 0.5 uM incubated for 24 hrs by annexin V staining based cell counting method (reference value: 87.35%); assay type: functional
HepG2 [17] = assay: Induction of apoptosis in human HepG2 cells assessed as late apoptotic cells at 0.5 uM incubated for 24 hrs by annexin V staining based cell counting method (reference value: 5.65%); assay type: functional
HepG2 [18] = assay: Induction of apoptosis in human HepG2 cells assessed as live cells at 1 uM incubated for 24 hrs by annexin V staining based cell counting method (reference value: 87.35%); assay type: functional
HepG2 [19] = assay: Induction of apoptosis in human HepG2 cells assessed as late apoptotic cells at 1 uM incubated for 24 hrs by annexin V staining based cell counting method (reference value: 5.65%); assay type: functional
PLC-PRF-5 [20] = assay: Induction of mitochondrial membrane potential loss in human PLC/PRF/5 cell incubated for 24 hrs by JC1 staining based fluorescence microscopic method; assay type: functional
In short: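 Cells seeded in 12-well plates, cultured 12 h, treated 24 h (0, 0.25, 0.5, 1 µM). After a PBS wash, stained with JC-1 in medium for 20 min at 37 °C and washed three times. Red aggregate and green monomer fluorescence were imaged by fluorescence microscopy; the red/green ratio was taken; three independent experiments.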

PLC-PRF-5 [21] = assay: Induction of ROS generation in human PLC/PRF/5 cells by DCFH-DA staining-based flow cytometric analysis; assay type: functional, cell-based
In short: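 Cells were treated with 0, 0.25, 0.5 or 1 µM compound, stained with 10 µM DCFH-DA for 20 min at 37 °C, washed three times, resuspended in PBS and read by flow cytometry. Data are mean ± SD of three independent experiments.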

PLC-PRF-5 [22] = assay: Induction of apoptosis in human PLC/PRF/5 cells assessed as upregulation of Bax protein expression level incubated for 24 hrs by Western blot analysis; assay type: functional, cell-based
In short: (§1)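 Cells were treated 24 h in DMEM with 0, 0.25, 0.5, 1.0 or 1.25 µM compound. Adherent and floating cells were lysed in RIPA on ice and protein measured by BCA. Equal protein was run on 7.5–12.5% SDS-PAGE and transferred to PVDF. Membranes were blocked in 5% milk/PBST, incubated with primary antibody overnight at 4 °C, and detected by ECL.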

PLC-PRF-5 [23] = assay: Induction of apoptosis in human PLC/PRF/5 cells assessed as increase in cytochrome c protein expression level at 0.25 to 1.25 uM incubated for 24 hrs by Western blot analysis; assay type: functional, cell-based; in short: as §1
HepG2 [24] = assay: Induction of apoptosis in human HepG2 cells assessed as upregulation of cleaved caspase 3 protein expression level incubated for 24 hrs by Western blot analysis; assay type: functional, cell-based; in short: as §1
HepG2 [25] = assay: Induction of apoptosis in human HepG2 cells assessed as upregulation of cleaved PARP protein expression level incubated for 24 hrs by Western blot analysis; assay type: functional, cell-based; in short: as §1
PLC-PRF-5 [26] = assay: Induction of apoptosis in human PLC/PRF/5 cells assessed as upregulation of cleaved PARP protein expression level incubated for 24 hrs by Western blot analysis; assay type: functional, cell-based; in short: as §1
[27] = Half life in human plasma measured for 5 to 120 mins by LC-MS/MS analysis; assay type: ADME, cell-free
In short: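 Compound at an initial 5000 ng/mL was incubated in human plasma at 37 °C. 100 µL aliquots were taken at 0–120 min and extracted with methanol plus tyrosine internal standard, then centrifuged and filtered. Extracts were analysed by LC-MS/MS on a triple-quadrupole instrument with ESI.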

Work on C=C1C(=O)[C@]23[C@H](OC(=O)/C=C/c4ccc(OC)cc4)[C@H]1CC[C@H]2[C@@]12CO[C@]3(O)[C@@H](O)[C@@H]1C(C)(C)CC[C@@H]2O yielded an IC50 (PLC-PRF-5 [1]) of 780 nM, an Activity (PLC-PRF-5 [2]) of 45.41% and an Activity (PLC-PRF-5 [3]) of 43.13%. The Activity (PLC-PRF-5 [4]) was 6.11%, the Activity (HepG2 [5]) was 33.94% and the Activity (HepG2 [6]) was 39.07%. The Activity (HepG2 [7]) was 34.53%, the Activity (PLC-PRF-5 [8]) was 9.14% and the Activity (PLC-PRF-5 [9]) was 0.91%. It also gave an Activity (PLC-PRF-5 [10]) of 64.3%, an Activity (PLC-PRF-5 [11]) of 16.04% and an Activity (PLC-PRF-5 [12]) of 0.82%. The Activity (PLC-PRF-5 [13]) was 29.39%, the Activity (HepG2 [14]) was 81.95% and the Activity (HepG2 [15]) was 5.3%. For the same compound, the Activity (HepG2 [16]) was 77.75%, the Activity (HepG2 [17]) was 7.55% and the Activity (HepG2 [18]) was 53.4%. For the same compound, the Activity (HepG2 [19]) was 20.7%, the Activity (PLC-PRF-5 [20]) was “Dose-dependent effect” and the Activity (PLC-PRF-5 [21]) was “Dose-dependent effect”. For the same compound, the Activity (PLC-PRF-5 [22]) was “Dose-dependent effect”, the Activity (PLC-PRF-5 [23]) was “Active” and the Activity (HepG2 [24]) was “Dose-dependent effect”. The Activity (HepG2 [25]) was “Dose-dependent effect”, the Activity (PLC-PRF-5 [26]) was “Dose-dependent effect” and the half-life [27] was 2 h.
